# Source: PubChem BioAssay
# Hits are enriched below; roughly 2.6% of the tested compounds scored in any of these assays.
# SENP7 inh: SENP7 protease inhibition | Q9BQF6 | recombinant SENP7, Z-RLRGG-aminoluciferin luminescence, 40 min | inhibition, % at 5 µM | 330,000 compounds, 1.5% hits;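 active means inhibition above about 50% at the single test dose, limit read from the data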;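 further: plate controls were DMSO with enzyme for no effect and no enzyme buffer wells for full effect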
# SENP8 block-1: inhibitors of human SENP8 protease. Q96LD8. purified SENP8, Z-RLRGG-aminoluciferin cleavage, luminescence. inhibition, % at 10 µM. 330,000 compounds, 1.2% hits. AID 2540; in the data active means inhibition above about 50%
# Target sequence (Q96LD8 whole entry, looked up): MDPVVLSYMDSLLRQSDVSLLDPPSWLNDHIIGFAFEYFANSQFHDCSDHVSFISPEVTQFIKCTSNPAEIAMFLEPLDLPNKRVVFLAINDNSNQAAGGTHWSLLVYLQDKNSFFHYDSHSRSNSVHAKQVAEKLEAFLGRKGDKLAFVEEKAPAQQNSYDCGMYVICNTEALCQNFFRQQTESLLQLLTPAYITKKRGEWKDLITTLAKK
# SENP6 inh: SENP6 protease inhibition; Q9GZR1; Recombinant SENP6 catalytic domain, aminoluciferin luminescence; inhibition, % at 10 µM; 330,000 compounds, 1.8% hits; AID 2599;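 active means inhibition above about 50% at the single tested dose, limit read from the data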;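 further: plate controls were DMSO wells with enzyme for no effect and DMSO wells lacking enzyme for full effect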
# Target sequence (Q9GZR1 628-1112 limits assumed): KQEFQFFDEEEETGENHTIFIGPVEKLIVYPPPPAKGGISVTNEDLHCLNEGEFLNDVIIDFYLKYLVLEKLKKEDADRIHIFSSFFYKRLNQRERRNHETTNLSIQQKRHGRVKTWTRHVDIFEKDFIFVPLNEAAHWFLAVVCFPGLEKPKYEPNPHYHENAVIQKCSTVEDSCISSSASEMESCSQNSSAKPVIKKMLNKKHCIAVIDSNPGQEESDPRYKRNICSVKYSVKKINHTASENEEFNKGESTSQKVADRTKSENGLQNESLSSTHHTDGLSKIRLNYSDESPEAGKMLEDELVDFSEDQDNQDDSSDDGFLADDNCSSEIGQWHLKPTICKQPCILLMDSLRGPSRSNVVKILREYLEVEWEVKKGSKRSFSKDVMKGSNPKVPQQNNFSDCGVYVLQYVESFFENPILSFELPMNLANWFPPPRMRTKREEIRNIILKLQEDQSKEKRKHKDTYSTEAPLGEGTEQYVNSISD
# SENP8 block-2: blocks human SENP8 cleavage of Nedd8 substrate | inhibition, % at 20 µM | AID 602440 | recombinant SENP8, Nedd8 substrate fluorescence | 360,000 compounds, 0.64% hits | Q96LD8; in the data active means inhibition mostly above about 40%, no sharp cut-off; inactive means mostly below about 27%
# UCH37 DUB inh: human UCH37 deubiquitinating enzyme inhibition; Q9Y5K5; purified proteasome/UCH37, Ub-AMC cleavage fluorescence; inhibition, % (test concentration not listed); 330,000 compounds, 0.33% hits; AID 588478;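 active means mean inhibition over replicate wells above about 20%, limit read from the data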;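 further: 0% = compound-free wells with enzyme and 100% = wells lacking proteasome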
#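 System: Proteasome-associated human UCH37 deubiquitinase; Input: 0.15 nM proteasome in added enzyme buffer; Also added: Ub-AMC substrate from 1 µM stock; Incubation: 30 min compound-proteasome preincubation then 25 min substrate reaction, room temperature; Detection: fluorescence, ex 355 nm, em 460 nm; Read-out: % inhibition of Ub-AMC cleavage fluorescence; Benchmarks: no-proteasome and no-compound wells.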
# SENP1 inh: SENP1 (human) catalytic domain inhibition; Q9P0U3; recombinant SENP1 catalytic domain, CyPet-SUMO1-YPet FRET cleavage; inhibition, % at 10 µM; 360,000 compounds, 0.21% hits; AID 624204;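 active means inhibition at least 30% at 10 µM, raw YFP signal under a set limit, fluorescence ratio 0.5 to 1.5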;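 further: 0% = enzyme with DMSO and 100% = no enzyme wells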
#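 Test system: recombinant human SENP1 catalytic domain, His6-tagged / Medium: pH 8 Tris buffer with EDTA, NaCl, BME, BSA, NP40, catalase / Also added: SUMO1 FRET substrate flanked by Cypet and Ypet, 25 nM / Times: 50 min reaction at room temperature / Signal: FRET, CFP and YFP emission / Control set: no-enzyme low control and enzyme-plus-DMSO high control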
# SENP1 inh conf: confirmation of human SENP1 SUMO protease inhibitors | recombinant SENP1, CyPet-SUMO1-YPet FRET cleavage | shares compounds with SENP1 inh | AID 651678 | inhibition, % at 10 µM | 520 compounds, 34% hits; in the data active means inhibition mostly above about 35%, no sharp cut-off; inactive means mostly below about 32%;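 further: 0% = enzyme with DMSO and 100% = no enzyme control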
# SENP1 kinetic: confirmation of human SENP1 SUMO protease inhibitors, kinetic; 520 compounds, 26% hits; recombinant SENP1, CyPet-SUMO1-YPet FRET kinetic cleavage; inhibition, % at 10 µM; shares compounds with SENP1 inh; AID 651690; in the data active means inhibition mostly above about 32%, no sharp cut-off; inactive means mostly below about 29%;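 further: 0% = DMSO with enzyme and 100% = no enzyme substrate only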
# * marks the source's active call; other numbers are inactive results; i = inactive; . = not tested or not shown.
SMILES,SENP7 inh,SENP8 block-1,SENP6 inh,SENP8 block-2,UCH37 DUB inh,SENP1 inh,SENP1 inh conf,SENP1 kinetic
COc1cccc(-c2nc3nc(C)cc(C)n3c2Nc2c(C)cccc2C)c1,.,.,.,-100,.,64*,36*,20
CCOc1cc(Br)cc(/C=C2\SC(=Nc3ccccc3)NC2=O)c1O,-2,0,2,14,5,35*,69*,45*
C/C(=C\C(=O)c1ccc(Cl)cc1)Nc1ccc(Br)cc1,-5,-11,-20,25,3,-2,.,.
Cc1c(C=NNC(=O)c2ccc(Br)cc2)c2ccccn2c1C(=O)c1ccncc1,-35,-2,2,24,6,50*,30,18
CSc1nc(Oc2ccccc2)c2sccc2n1,4,14,20,20,-3,0,.,.
C=CCOc1c(Br)cc(/C=C2\SC(=Nc3ccccc3)NC2=O)cc1OC,1,6,14,-23,-2,42*,25,20
COc1cccc(C=NNc2c(Cl)cncc2Cl)c1O,.,.,.,.,7,.,.,.
CCc1cc(C(=O)NNC(=S)NCc2ccccc2)cs1,4,4,1,17,1,2,.,.
CC(=O)Oc1ccc(Cl)cc1/C=C/c1ccc2ccccc2n1,43,18,26,-223,-20,34*,38*,16
COc1ccc(Br)cc1CNc1ccc2[nH]c(=O)[nH]c2c1,8,-1,-15,-61,-1,0,.,.
Cc1ccc(-n2cnc3sc(C)c(C)c3c2=O)cc1,1,0,-11,32,-1,37*,-14,1
COC(=O)c1ccc(C=NN2CCN(Cc3ccc(Cl)cc3)CC2)cc1,.,.,.,.,3,.,.,.
Cc1nc(-c2cccnc2)sc1C(=O)NN=Cc1ccccc1Cl,.,.,.,.,-5,.,.,.
N#C/C(=C\c1cc2ccccc2nc1N1CCCCC1)C(N)=O,.,.,.,-193,1,43*,36*,22
c1ccc(-c2csc(-c3ccncc3)n2)cc1,-6,-15,9,-36,-12,0,.,.
Cc1ccc(S(=O)(=O)N=C(N)Nc2nc(C)c3cc(C)c(C)cc3n2)cc1,.,.,.,.,-44,.,.,.
COc1ccc(-c2cnnc(N/N=C/c3ccc(-c4ccc([N+](=O)[O-])cc4)o3)n2)cc1,.,.,.,25,.,36*,-2,9
Cc1ccc(/C=C/c2ccc3cccc(O)c3n2)s1,4,8,10,-41,-2,-11,.,.
CCCc1cc(C(=O)Nc2cccc(C(C)=O)c2)no1,0,1,-6,10,5,1,.,.
COc1ccc(S(=O)(=O)N(CCc2ccccc2)CC(=O)NN=Cc2ccc3c(c2)OCO3)cc1,.,.,.,.,6,.,.,.
COc1ccc([C@H]2Cc3cccc(O)c3C(=O)O2)cc1O,-6,3,3,-207,2,0,.,.
CC(=O)Oc1ccc(/C=C2/SC(=S)N(Cc3ccccc3)C2=O)cc1,6,-1,9,17,5,74*,6,8
CC(=O)Nc1ccc(/C=C/C(=O)c2ccc3c(c2)OCCO3)cc1,-13,-2,-14,-88,0,3,.,.
CC(CC1(O)C(=O)Nc2ccccc21)=NO (stereo not drawn),.,.,.,.,1,.,.,.
COc1ccc(C=NNc2nnc(Cc3ccccc3)c(=O)[nH]2)cc1,.,.,.,.,4,.,.,.
SMILES,SENP7 inh,SENP8 block-1,SENP6 inh,SENP8 block-2,UCH37 DUB inh,SENP1 inh,SENP1 inh conf,SENP1 kinetic
CC(CC(=O)Nc1ccc2c(c1)OCCO2)=NNC(=O)COc1ccccc1C,.,.,.,.,0,.,.,.
CCCCC(=O)OCC(=O)C1(O)Cc2c(O)c3c(c(O)c2C(OC2CC(NC(=O)C(F)(F)F)C(O)C(C)O2)C1)C(=O)c1c(OC)cccc1C3=O (stereo not drawn),.,.,.,45*,.,95*,27,12
CCCCOc1ncnc2c1[nH]c1ccc(OCC)cc12,-4,-8,3,-291,-18,-1,.,.
COc1cc(Nc2nc3c(N)cc(C(F)(F)F)cc3nc2-c2ccccc2)cc(OC)c1OC,.,.,.,14,.,46*,2,3
O=S(=O)(c1cccc(-c2csc(NN=Cc3ccco3)n2)c1)N1CCOCC1,.,.,.,.,1,.,.,.
Nc1c2c(nc3ccc(Br)cc13)N(Cc1ccccc1)CC2,1,-1,2,-2,1,59*,13,9
COc1ccc(-c2ccc3c(c2)S(=O)(=O)c2cccc(C(=O)NCc4cc(C)oc4C(F)(F)F)c2C3=O)cc1OC,-1,8,-7,-10,3,59*,44*,34*
CC1(C)CC(=O)CC(=NNC(=O)Cc2ccccc2)C1,.,.,.,.,5,.,.,.
O=C(Cn1c(O)c(/C=C2\C=Nc3ccccc32)sc1=O)Nc1ccc2c(c1)OCO2,10,11,2,5,6,46*,10,2
N#CCC(=O)NN=Cc1coc2ccccc2c1=O,.,.,.,.,-20,.,.,.
O=C(/C=C/Nc1ccccc1Oc1ccccc1)c1ccco1,-7,-19,3,-130,-3,-24,.,.
N#C/C(=C/C1=C(N2CCOCC2)C(=C/c2cccc([N+](=O)[O-])c2)/CC1)C(=O)Nc1ccccc1F,.,.,.,36,12,73*,14,15
O=C1C(Cl)=C(N2CCCC2)C(=O)N1c1ccc(F)cc1,8,-14,-12,12,5,35*,11,10
Cc1nc(-c2ccc(F)cc2)c(CC(=O)N2CCN(S(=O)(=O)c3cccc([N+](=O)[O-])c3)CC2)s1,-6,-4,0,6,5,35*,10,2
Nc1c(-c2ccc(C(F)(F)F)cc2)nc2ncccn12,.,.,.,-2,.,53*,16,9
COc1ccccc1Cc1c(-c2cccc(Cl)c2)nc2ccc(Br)cn12,.,.,.,-37,.,37*,-9,-2
O=C(CC(=O)NN=Cc1c(Cl)cccc1Cl)NCc1ccccc1,.,.,.,.,3,.,.,.
CN(C)c1ccc(/C=N/NC(=O)c2cccc(C(=O)N/N=C/c3ccc(N(C)C)cc3)n2)cc1,7,-1,6,-8,.,38*,-1,10
Nc1cc([N+](=O)[O-])ccc1Nc1ccccc1,4,-1,-3,26,7,56*,39*,15
N#Cc1ccc(-c2nc3ccc(Br)cn3c2Cc2ccccc2C(F)(F)F)cc1,.,.,.,-49,.,45*,44*,36*
